Source: PubChem (several laboratories)
NPY-Y2 PAM-ag – human NPY-Y2 potentiation or agonism, primary screen. P49146. cells expressing NPY-Y2, potentiator/agonist read-out. activation, % at 3.6 µM. actives 0.45% (n = 220,000). AID 1359; in the data active means activation above about 27%;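 further: cells stimulated with NPY near EC25 plus isoproterenol at EC100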
NPY Y1 blocker – NPY-Y1 (human) receptor antagonism | inhibition, % at 3.6 µM | HEK293-CNG Y1 cells, membrane potential fluorescence; NPY at EC95, then isoproterenol | P25929 | actives 1% (n = 200,000);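 active means inhibition above the campaign mean inhibition of all tested compounds plus 3 SD, cut at about 20% in these data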
Target sequence (P25929 whole entry, looked up): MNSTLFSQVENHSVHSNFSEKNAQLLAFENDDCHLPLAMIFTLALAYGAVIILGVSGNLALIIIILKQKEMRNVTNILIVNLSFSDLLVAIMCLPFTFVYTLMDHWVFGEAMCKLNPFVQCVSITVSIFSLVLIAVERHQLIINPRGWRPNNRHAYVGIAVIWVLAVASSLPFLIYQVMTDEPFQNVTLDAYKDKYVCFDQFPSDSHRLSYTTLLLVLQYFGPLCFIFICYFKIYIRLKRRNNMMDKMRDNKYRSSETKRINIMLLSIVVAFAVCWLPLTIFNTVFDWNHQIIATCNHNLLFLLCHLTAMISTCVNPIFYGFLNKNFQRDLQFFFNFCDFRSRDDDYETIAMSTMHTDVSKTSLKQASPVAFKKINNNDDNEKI
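Benchmarks – high control isoproterenol alone, low control NPY with isoproterenol · Material – HEK293 Y1/CNG channel cell line · Times – dye 3 h, compound 60 min room temperature, stimulation 45 min · Probe or stimulus – NPY (25 nM), isoproterenol (1 µM), Ro 20-1724 (25 µM) · Evaluation – % inhibition of NPY effect · Signal – fluorescence, membrane potential probe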
WT yeast gro inh – growth inhibition of WT yeast, mitochondrial fusion screen; AID 1362; mitochondrial fusion phenotypic screen, WT strain; actives 2.1% (n = 190,000); inhibition, % at 10 µM; in the data active means inhibition above about 58%; tested in S. cerevisiae
RAM network inh – blocks the yeast RAM network; AID 868; S. cerevisiae dse1pr::URA3 reporter, 5-FOA growth OD615, 2 d; analog-sensitive cbk1-as2 kinase mutant strain; actives 1.8% (n = 190,000); inhibition, % at 50 µM;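 active means inhibition above a set limit, 3 SD over mean compound inhibition, cut at about 8.4% in these data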;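 further: inhibition rescues growth on 5-FOA so higher OD means more RAM inhibition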
NPY Y2 blocker – NPY-Y2 (human) receptor antagonism; NPY-Y2 expressing cells, antagonist mode; inhibition, % at 2.7 µM; actives 0.99% (n = 140,000); in the data active means inhibition above about 17%
NPY-Y1 PAM-ag – potentiators or agonists of human neuropeptide Y receptor Y1. P25929. NPY-Y1 expressing cells, potentiator/agonist activation. activation, % at 3.6 µM. actives 0.37% (n = 220,000); in the data active means activation above about 33%, passing the limit was not always enough;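 further: cells stimulated with NPY at EC10 then isoproterenol at EC100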
Of the large screens only hits and unclear results are named; the others gave an inactive call. Hits are enriched below; roughly 4.9% of the tested compounds scored in any of these assays.

CCOc1ccc(N2C(=O)C(CC(=O)Nc3ccccc3)N(Cc3ccccn3)C2=S)cc1 (configuration not stated)	none (no result: NPY Y2 blocker)
COc1ccc(CS(=O)(=O)/C(Cl)=C(/Cl)C(=O)Nc2ccc(OC)nc2)cc1	WT yeast gro inh 63
Cc1ccc(CSc2nc3c(c(SCC(=O)O)n2)CCCC3)cc1	none
Cc1cccc(Cc2cnc(NC(=O)C3=NCCN3)s2)c1	none (no result: NPY Y2 blocker)
CN1CCN(C(=S)c2cn(Cc3ccc(Br)cc3)c3ccccc23)CC1	WT yeast gro inh 79 (no result: NPY Y2 blocker)
COC(=O)C1CSc2[nH]c(=O)sc2C1c1ccc(OC)c(OC)c1 (configuration not stated)	WT yeast gro inh 77
O=C1CCCC2=C1C(c1ccncc1)c1c(nc(SCc3ccccc3Cl)[nH]c1=O)N2 (configuration not stated)	none
O=c1cc(-c2ccccc2Cl)oc2ccc([N+](=O)[O-])c(O)c12	WT yeast gro inh 63.6
Cc1cc(NC(=O)COC(=O)c2oc3c(ccc4ccccc43)c2C)no1	none
O=C(COC(=O)c1ccncc1)NCCCc1ccccc1	none (no result: NPY Y2 blocker)
O=C(c1ccc(Cl)c(Cl)c1)N1CCC(=O)N(C(COCc2cccc(Cl)c2)Cc2ccccc2)CC1 (configuration not stated)	RAM network inh 10
Cc1c(C(c2ccccc2O)c2c(C)n(C)n(-c3ccccc3)c2=O)c(=O)n(-c2ccccc2)n1C	none (no result: NPY Y2 blocker)
CCCCCCCCNC(C)C(O)c1ccc(SC(C)C)cc1 (configuration not stated)	WT yeast gro inh 98
COc1ccc(C(=O)C2CCCCC2=O)cc1 (configuration not stated)	none
Cc1ccc(N/C(N)=N/c2nc(CSc3nnc(C)s3)cc(=O)[nH]2)c(C)c1	NPY Y1 blocker 20 (no result: NPY Y2 blocker)
Cc1ccc(CN2CCN(C(=O)C3CCC3)CC2)cc1	none
CC(Sc1ccccc1)C(=O)N/N=C/c1cccnc1 (configuration not stated)	none (no result: NPY Y2 blocker)
Cn1c(SCC(=O)Nc2sccc2C(N)=O)nnc1-c1ccncc1	none (no result: NPY Y1 blocker, WT yeast gro inh, RAM network inh, NPY Y2 blocker)
CCOC(=O)c1c(-c2ccco2)csc1NC(=O)CSc1nnc(N)s1	RAM network inh 10
O=C(Cn1ncc2c(=O)oc3ccccc3c21)N1CCc2ccccc2C1	none
Cc1ccccc1N=Nc1c(C)[nH]n(C(N)=S)c1=O	WT yeast gro inh 61
O=C(Nc1nc(-c2ccccn2)cs1)c1ccc([N+](=O)[O-])o1	none (no result: NPY Y1 blocker, WT yeast gro inh, RAM network inh, NPY Y2 blocker)
CN1CCN(C2=Cc3cc(Cl)ccc3Sc3cc(F)ccc32)CC1	WT yeast gro inh 95
Cc1ccc(C(=O)NNC(=S)NC(=O)COc2ccccc2)cc1	WT yeast gro inh 84
COc1ccccc1NC(=O)CN1CCN(CC(=O)Nc2ccc(F)cc2)CC1	none
O=C(Nc1nc(-c2ccccn2)cs1)c1cc(Cl)ccc1[N+](=O)[O-]	WT yeast gro inh 70 (no result: NPY Y2 blocker)
O=C(c1ccc2c(c1)OCO2)N(CC1CCCO1)C1(C(=O)NC2CCCCC2)CCCCC1 (configuration not stated)	NPY Y1 blocker 21.9, NPY Y2 blocker 29.4
O=C(/C=C/c1ccc2c(c1)OCCO2)c1ccccc1	none (no result: NPY Y1 blocker, WT yeast gro inh, RAM network inh, NPY Y2 blocker)
CNc1nnc(-c2ccc(C)cc2)c2ccccc12	none (no result: NPY Y2 blocker)
O=C(Oc1ccc2c(-c3ccccc3)cc(=O)oc2c1)c1cccs1	none
COc1ccc(C)cc1NC(=O)C(Sc1nnc2ccccn12)c1ccccc1 (configuration not stated)	none
CNC(=O)c1nc(C)n(-c2cc(Cl)cc(Cl)c2)n1	none
S=C(NCc1ccccc1)N1CCN(Cc2ccc3c(c2)OCO3)CC1	WT yeast gro inh 60.4 (no result: NPY Y2 blocker)
CNC(=O)c1ccccc1NC(=O)c1cccc(S(=O)(=O)N2CCCCC2)c1	none (no result: NPY Y2 blocker)
Cc1c(O)c(CN(C)C)cc2c1oc(=O)c1ccccc12	NPY-Y2 PAM-ag 50.9, NPY-Y1 PAM-ag 84.0 (no result: NPY Y1 blocker, WT yeast gro inh, RAM network inh, NPY Y2 blocker)
O=c1cc2c(nn1Cc1ccc(Cl)cc1)-c1ccccc1CC2	WT yeast gro inh 59
COc1cc2c(=O)n(Cc3ccco3)c(=O)n(CC(=O)c3cccc(Br)c3)c2cc1OC	none
CCCn1c2ccccc2c2nnc(SCC(=O)OC)nc21	none
CC(C)(C)c1cc(NCCCn2ccnc2)n2ncc(-c3ccc(Cl)cc3)c2n1	none
COC(=O)c1ccc(CSc2nc3ccccc3o2)cc1	RAM network inh 8.8
O=C(Cn1nnc(-c2ccccc2)n1)NCc1ccco1	none
O=C(NCc1cccs1)C1CCCN1C(=O)Nc1ccccc1 (configuration not stated)	NPY-Y2 PAM-ag 102, NPY-Y1 PAM-ag 111
Cc1ccc(C)c(NC(=O)c2oc(=O)c3ccccc3c2-c2ccccc2)c1	none
OCCN1CCN(CC(O)COc2ccc(-c3ccccc3)cc2)CC1 (configuration not stated)	none
COc1ccc(Cn2nc(-c3ccccc3)c(N3CCCCC3)cc2=O)cc1	WT yeast gro inh 71 (no result: NPY Y2 blocker)
O=C(CSc1nnc(CN2CCOCC2)n1-c1ccc(Cl)cc1)Nc1cc(Cl)ccc1O	RAM network inh 11.3
COc1ccc(NC(=O)C2CCCN2C(=O)NCc2ccccc2)cc1 (configuration not stated)	none (no result: NPY Y2 blocker)
Cc1nn(-c2ccccc2)c(C)c1/C=N/NC(=O)c1cc(C23CC4CC(CC(C4)C2)C3)[nH]n1	none
O=C(CC1CCCCC1)OCn1nnc2ccccc2c1=O	NPY-Y2 PAM-ag 103, NPY-Y1 PAM-ag 107
COc1ccc(Br)cc1C(=O)Nc1ccc(Cc2ccncc2)cc1	none (no result: RAM network inh)
CC1(C(=O)N(Cc2ccccc2)Cc2ccccc2)CC1(Br)Br (configuration not stated)	WT yeast gro inh 83.5, RAM network inh 8.8
COc1ccc(C2NC(=O)NC(c3ccccc3)=C2c2nc3ccccc3s2)cc1 (configuration not stated)	RAM network inh 8.7
Cc1cc(C)cc(NC(=O)N2CCCC2C(=O)Nc2ccc(-n3cnnn3)cc2)c1 (configuration not stated)	none
CCOc1cc(/C=C2/C(=O)ON=C2C)ccc1OCc1ccccc1	RAM network inh 10 (no result: NPY Y2 blocker)
Cc1cc(Cc2cc(C)c(N)cc2C)c(C)cc1N	none (no result: NPY Y2 blocker)
CC(C)(C)[C@@H]1C=C(C(=O)Nc2ccccc2)O[C@H](OCc2ccc(CO)cc2)C1	RAM network inh 8.5 (no result: NPY Y2 blocker)
CCOC(=O)N1CCN(c2cc(NCCC(=O)O)c3c4c(onc24)-c2ccccc2C3=O)CC1	RAM network inh 9.4
O=C(Nc1nccs1)c1ccc(-c2ccc(Cl)cc2Cl)o1	RAM network inh 9.5
CN(C)CCCN1c2ccccc2CCc2ccc(Cl)cc21	WT yeast gro inh 61.8
CC(=O)Nc1ccc(C(=O)OCC(=O)Nc2ccccc2Sc2ccccc2)cc1	WT yeast gro inh 83.0
S=C(NCC1CCCO1)N1CCN(c2nc(-c3ccc(Cl)cc3)cs2)CC1 (configuration not stated)	WT yeast gro inh 67 (no result: NPY Y2 blocker)
